Results on six compounds are retold here after ChEMBL document CHEMBL1150594, “Suberosols A-D, four new sesquiterpenes with beta-caryophyllene skeletons from a Taiwanese gorgonian coral Subergorgia suberosa” (2002).

Holding throughout (assay type): functional
Holding throughout (details): read-out: ED50 (the source's name)

In one test the test system is P388. Put plainly: Cytotoxicity against mouse P388 cells by MTT assay. The method in brief:
(§1)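 Growth inhibition of cancer cells read by a modified MTT colorimetric method, following a previously described procedure. P-388 cells were obtained from an academic laboratory; A549 and HT-29 cells came from the American Type Culture Collection.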
On the technique in general: Formazan colour is commonly taken as a measure of viable cells.

A further test has as its system HT-29. Nature of the test: Cytotoxicity against human HT-29 cells by MTT assay. The method in brief:
as §1

The next test relates to A549. Put plainly: Cytotoxicity against human A549 cells by MTT assay. The method in brief: as §1

SMILES strings stand for the structures. In brackets after ≈: the same amount, converted by molar mass. Where only a bound is given, the exact number is not on record here.

Take `C=C1CC/C=C(\C)C(=O)C[C@@H]2[C@@H]1CC2(C)C` [BUDDLEDIN C]: the EC50 in the test on P388 stood at 4.6 µg/mL (≈ 21.1 µM); in the test on HT-29 it was 3.6 µg/mL (≈ 16.5 µM); with A549, 3.8 µg/mL (≈ 17.4 µM).

As for `C=C1CC/C=C(/C)C(=O)C[C@@H]2[C@@H]1CC2(C)C` [BUDDLEDIN D], the EC50 in the test with P388 came to 6.3 µg/mL (≈ 28.9 µM); in the test with HT-29, 6.6 µg/mL (≈ 30.2 µM); in the test on A549 it was 8.9 µg/mL (≈ 40.8 µM).

Take `C=C1CC[C@H]2O[C@]2(C)[C@@H](O)C[C@@H]2[C@@H]1CC2(C)C` [SUBEROSOL A]: the EC50 in the test with P388 was 3.8 µg/mL (≈ 16.1 µM); with HT-29, more than 50 µg/mL; in the test on A549 it was more than 50 µg/mL.

`C=C1CC[C@H]2O[C@]2(C)[C@H](O)C[C@@H]2[C@@H]1CC2(C)C` [SUBEROSOL B]: the EC50 with P388 was 7.4 µg/mL (≈ 31.3 µM); in the test on HT-29, more than 50 µg/mL; in the test with A549, more than 50 µg/mL.

With `C=C1CC/C=C(\C)[C@H](O)C[C@@H]2[C@@H]1CC2(C)C` [SUBEROSOL C], the EC50 worked out at 2.1 µg/mL (≈ 9.53 µM) with P388, 2.3 µg/mL (≈ 10.4 µM) in the test on HT-29 and 5.6 µg/mL (≈ 25.4 µM) with A549.

As for `C=C1CC/C=C(/C)[C@@H](O)C[C@@H]2[C@@H]1CC2(C)C` [SUBEROSOL D], the EC50 in the test on P388 turned out to be 3.3 µg/mL (≈ 15 µM); with HT-29, 3.8 µg/mL (≈ 17.2 µM); with A549, 4.2 µg/mL (≈ 19.1 µM).
